Experimental data: ChEMBL document CHEMBL1139834, “Synthesis and structure-activity relationships of new benzodioxinic lactones as potential anticancer drugs” (J Med Chem, 2007)

What was measured:
OVCAR-3 = assay: Antitumor activity against human OVCAR-3 cell line; type: functional
Procedure, shortened: (§1)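 Human tumour cell line panel. GI50 is the concentration giving 50% growth inhibition, averaged over at least two determinations. LC50 is the concentration killing 50% of cells in a […] assay.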

HCT-15 = assay: Antitumor activity against human HCT15 cell line; type: functional; procedure, shortened: as §1
SNB-19 = assay: Antitumor activity against human SNB19 cell line; type: functional; procedure, shortened: as §1
U-251 = assay: Antitumor activity against human U251 cell line; type: functional
Procedure, shortened: (§2)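 Human tumour cell lines from a selected panel. GI50 is the concentration giving 50% growth inhibition, averaged from at least two determinations. LC50 is the concentration killing 50% of cells in a […] assay.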

M14 = assay: Antitumor activity against human M14 cell line; type: functional; procedure, shortened: as §1
SK-MEL-2 = assay: Antitumor activity against human SKMEL2 cell line; type: functional; procedure, shortened: as §1
OVCAR-4 = assay: Antitumor activity against human OVCAR4 cell line; type: functional; procedure, shortened: as §1
OVCAR-5 = assay: Antitumor activity against human OVCAR5 cell line; type: functional; procedure, shortened: as §1
L1210 [1] = assay: Cytotoxicity against mouse L1210 cell line; type: cell-based; conditions: Mus musculus, L1210
Procedure, shortened: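 Cells grown at 37 °C under 5% CO2 in medium with 2 mM L-glutamine, penicillin, streptomycin and 20% heat-inactivated horse serum. Drug in DMSO (0.5% final) added to exponentially growing cells seeded at 0.8 × 10^5 cells/mL. Coulter counting in quadruplicate at 48 h (L1210) or 96 h (HT-29). IC50 from probit of % growth inhibition versus log dose; four independent runs in triplicate.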

L1210 [2] = assay: Cell cycle arrest in mouse L1210 cell line by accumulation at 8N phase at 5 uM after 24 hrs; type: functional
Procedure, shortened: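 L1210 cells in RPMI 1640 with 2 mM L-glutamine, penicillin, streptomycin and 20% heat-inactivated horse serum, 5% CO2, 37 °C, exposed to several drug concentrations. Cells fixed in 70% ethanol, washed, stained 30 min at room temperature with propidium iodide plus RNAse in PBS, then flow cytometry. Read-out is percentage of cells in each cycle phase after 24 h exposure.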

RPMI-8226 = assay: Antitumor activity against human RPMI8226 cell line; type: functional; procedure, shortened: as §1
SR = assay: Antitumor activity against human SR cell line; type: functional; procedure, shortened: as §2
HOP-62 = assay: Antitumor activity against human HOP62 cell line; type: functional; procedure, shortened: as §1
SN12C = assay: Antitumor activity against human SN12C cell line; type: functional; procedure, shortened: as §1
UO-31 = assay: Antitumor activity against human UO31 cell line; type: functional; procedure, shortened: as §2
PC-3 = assay: Antitumor activity against human PC3 cell line; type: functional; procedure, shortened: as §1
T47D = assay: Antitumor activity against human T47D cell line; type: functional; procedure, shortened: as §2
[3] = read-out: LC50 (the source's name)

CCCCc1c2c(c(C)c3c1C(=O)OC3)Oc1ccccc1O2
GI50 (OVCAR-3): 0.525 µM
CC50 (OVCAR-3; [3]): 100 µM
GI50 (HCT-15): 0.589 µM
CC50 (HCT-15; [3]): 100 µM
GI50 (SNB-19): 0.589 µM
CC50 (SNB-19; [3]): 100 µM
GI50 (U-251): 0.525 µM
CC50 (U-251; [3]): 40 µM
GI50 (M14): 0.603 µM
CC50 (M14; [3]): 100 µM
GI50 (SK-MEL-2): 0.363 µM
CC50 (SK-MEL-2; [3]): 100 µM
GI50 (OVCAR-4): 1.95 µM
CC50 (OVCAR-4; [3]): 100 µM
GI50 (OVCAR-5): 7.59 µM
CC50 (OVCAR-5; [3]): 100 µM
IC50 (L1210 [1]): 2.4 µM
Activity (L1210 [2]): 67%
GI50 (RPMI-8226): 0.759 µM
CC50 (RPMI-8226; [3]): 100 µM
GI50 (SR): 0.132 µM
CC50 (SR; [3]): 100 µM
GI50 (HOP-62): 1.45 µM
CC50 (HOP-62; [3]): 100 µM
GI50 (SN12C): 1.26 µM
CC50 (SN12C; [3]): 100 µM
GI50 (UO-31): 2.24 µM
CC50 (UO-31; [3]): 100 µM
GI50 (PC-3): 0.437 µM
CC50 (PC-3; [3]): 100 µM
GI50 (T47D): 6.46 µM
CC50 (T47D; [3]): 100 µM
